From ChEMBL document CHEMBL1144897, “A potent, selective inhibitor of matrix metalloproteinase-3 for the topical treatment of chronic dermal ulcers” (J Med Chem, 2003)
pIC50: −log10 of the molar value.

Experiments:
[1] = molecular target: Stromelysin-1 (Homo sapiens, UniProt P08254)
[2] = molecular target: T1, Matrilysin (Homo sapiens, UniProt P09237); assay: Inhibition of human matrix metalloprotease-7 (MMP-7)
T1 sequence (P09237 whole entry): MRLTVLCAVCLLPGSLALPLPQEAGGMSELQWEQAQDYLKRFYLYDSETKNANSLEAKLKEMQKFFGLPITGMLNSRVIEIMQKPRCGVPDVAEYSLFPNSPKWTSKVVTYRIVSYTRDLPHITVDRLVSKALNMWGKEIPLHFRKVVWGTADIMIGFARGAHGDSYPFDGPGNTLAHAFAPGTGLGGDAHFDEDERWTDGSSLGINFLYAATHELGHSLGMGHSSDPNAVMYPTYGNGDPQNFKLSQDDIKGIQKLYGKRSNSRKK

[3] = molecular target: Matrix metalloproteinase-14 (Homo sapiens, UniProt P50281); assay: Inhibition of Matrix metalloprotease-14
Summary of the method: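 Catalytic-domain MMP-14 stock (10 μM) activated with trypsin (5 μg/mL) for 20 min at 25 °C, then quenched with soybean trypsin inhibitor (50 μg/mL). Run in Tris buffer pH 7.5 (100 mM Tris, 100 mM NaCl, 10 mM CaCl₂, 0.16% Brij 35) with 1 nM enzyme and 10 μM Mca-Pro-Leu-Gly-Leu-Dpa-Ala-Arg-NH₂ (final). Fluorogenic cleavage read; IC50 derived.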

[4] = molecular target: Matrix metalloproteinase-9 (Homo sapiens, UniProt P14780); assay: Inhibition of human matrix metalloprotease-9 (MMP-9)
Chain of Matrix metalloproteinase-9 (P14780 whole entry): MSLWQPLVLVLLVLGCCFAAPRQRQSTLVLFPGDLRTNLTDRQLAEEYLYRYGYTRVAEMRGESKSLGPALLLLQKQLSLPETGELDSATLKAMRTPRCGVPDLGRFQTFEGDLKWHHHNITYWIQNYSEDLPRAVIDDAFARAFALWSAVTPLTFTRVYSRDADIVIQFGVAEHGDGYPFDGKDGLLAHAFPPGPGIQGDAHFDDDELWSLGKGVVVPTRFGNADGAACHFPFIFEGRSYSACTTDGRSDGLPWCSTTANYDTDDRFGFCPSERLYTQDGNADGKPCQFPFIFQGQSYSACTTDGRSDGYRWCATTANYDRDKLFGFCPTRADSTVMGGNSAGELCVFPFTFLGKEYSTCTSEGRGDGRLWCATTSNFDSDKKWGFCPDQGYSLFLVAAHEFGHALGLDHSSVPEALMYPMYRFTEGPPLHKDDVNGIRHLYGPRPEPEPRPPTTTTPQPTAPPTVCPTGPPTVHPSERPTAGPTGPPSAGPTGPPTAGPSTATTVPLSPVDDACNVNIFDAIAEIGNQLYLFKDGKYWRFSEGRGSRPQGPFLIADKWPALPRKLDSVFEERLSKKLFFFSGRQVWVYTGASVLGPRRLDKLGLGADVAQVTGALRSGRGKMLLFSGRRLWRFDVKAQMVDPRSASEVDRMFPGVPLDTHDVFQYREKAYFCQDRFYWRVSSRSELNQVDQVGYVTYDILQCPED
Summary of the method: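 Human catalytic-domain MMP-9 stock (1 μM) activated with 1 mM APMA for 1 h at 37 °C. Assayed at 1 nM enzyme in Tris buffer pH 7.5 (100 mM Tris, 100 mM NaCl, 10 mM CaCl₂, 0.16% Brij 35) with ≤1% DMSO. Inhibitor preincubated 15 min at 37 °C, then 5 μM Mca-Arg-Pro-Lys-Pro-Tyr-Ala-Nva-Trp-Met-Lys(Dnp)-NH₂ added for 1 h at 37 °C. Fluorescence read at ex 328/em 393 nm; IC50 taken from dose–response.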

Chain of Stromelysin-1 (P08254 whole entry): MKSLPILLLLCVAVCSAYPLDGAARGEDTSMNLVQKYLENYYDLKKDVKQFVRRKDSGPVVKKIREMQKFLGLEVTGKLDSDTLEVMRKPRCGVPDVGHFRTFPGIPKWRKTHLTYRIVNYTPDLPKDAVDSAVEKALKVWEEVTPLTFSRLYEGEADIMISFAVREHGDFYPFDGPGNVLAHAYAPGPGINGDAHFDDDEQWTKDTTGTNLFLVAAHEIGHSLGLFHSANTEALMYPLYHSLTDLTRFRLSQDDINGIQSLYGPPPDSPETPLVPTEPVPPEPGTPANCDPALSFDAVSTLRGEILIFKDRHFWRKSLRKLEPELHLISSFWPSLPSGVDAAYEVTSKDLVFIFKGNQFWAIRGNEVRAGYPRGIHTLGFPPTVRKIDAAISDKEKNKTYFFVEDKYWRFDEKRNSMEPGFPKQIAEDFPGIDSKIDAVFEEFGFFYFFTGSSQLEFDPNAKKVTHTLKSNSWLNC

pIC50 [1] | pIC50 [2] | pIC50 [3] | pIC50 [4] | Structure (SMILES)
7.52 | 7.52 |  |  | CNC(=O)[C@H](Cc1ccc(OC)cc1)NC(=O)[C@@H](CC(=O)NO)CC(C)C
 |  | 8.34 | 9.22 | CNC(=O)[C@H](Cc1ccccc1)NC(=O)[C@H](CC(C)C)[C@H](CSc1cccs1)C(=O)NO [BATIMASTAT]
